Residue numbers refer to the chain shown, from its start.
Experiments:
Conditions in all cases: stereoisomer not certain
OR6B3 (Homo sapiens) = biological target: T1, OR6B3 (Homo sapiens) (UniProt Q8NGW1)
T1 sequence (whole entry): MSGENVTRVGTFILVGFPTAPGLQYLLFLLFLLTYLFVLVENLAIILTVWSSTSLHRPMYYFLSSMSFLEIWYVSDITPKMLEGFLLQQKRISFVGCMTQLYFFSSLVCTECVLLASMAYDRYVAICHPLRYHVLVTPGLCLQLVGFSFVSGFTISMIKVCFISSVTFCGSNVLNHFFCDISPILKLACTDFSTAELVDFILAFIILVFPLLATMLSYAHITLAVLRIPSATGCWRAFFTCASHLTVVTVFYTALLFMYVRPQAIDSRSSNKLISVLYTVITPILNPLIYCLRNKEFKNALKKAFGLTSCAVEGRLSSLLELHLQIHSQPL
In short: (§1)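 Each entry records the cell line, G-protein, co-transfected protein and tags used. Methods varied with the source, often transient luciferase assays in mammalian cell lines. A receptor–molecule pair is called responsive (active) if the original authors judged its signal statistically different from baseline and non-responsive (inactive) otherwise.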

OR6C1 (Homo sapiens) = biological target: T2, OR6C1 (Homo sapiens) (UniProt Q96RD1)
T2 sequence (whole entry): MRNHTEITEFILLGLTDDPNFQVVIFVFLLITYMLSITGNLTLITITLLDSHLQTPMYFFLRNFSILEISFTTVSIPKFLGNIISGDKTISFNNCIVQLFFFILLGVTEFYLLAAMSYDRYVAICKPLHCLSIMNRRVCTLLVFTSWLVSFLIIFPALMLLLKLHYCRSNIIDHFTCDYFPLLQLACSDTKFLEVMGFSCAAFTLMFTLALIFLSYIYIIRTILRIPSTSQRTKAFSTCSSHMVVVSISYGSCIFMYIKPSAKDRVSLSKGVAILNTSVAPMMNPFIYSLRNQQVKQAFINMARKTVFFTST
In short: as §1

OR6C2 (Homo sapiens) = biological target: T3, OR6C2 (Homo sapiens) (UniProt Q9NZP2)
T3 sequence (whole entry): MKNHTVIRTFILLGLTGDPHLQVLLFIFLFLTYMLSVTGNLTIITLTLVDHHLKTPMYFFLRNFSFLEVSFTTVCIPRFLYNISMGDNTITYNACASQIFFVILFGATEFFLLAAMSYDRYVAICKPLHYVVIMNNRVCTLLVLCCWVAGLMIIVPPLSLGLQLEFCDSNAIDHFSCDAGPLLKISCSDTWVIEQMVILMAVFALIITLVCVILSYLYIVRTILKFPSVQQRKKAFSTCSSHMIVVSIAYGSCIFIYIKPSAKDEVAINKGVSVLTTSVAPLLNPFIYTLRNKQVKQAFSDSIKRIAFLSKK
In short: as §1

OR6C3 (Homo sapiens) = biological target: T4, OR6C3 (Homo sapiens) (UniProt Q9NZP0)
T4 sequence (whole entry): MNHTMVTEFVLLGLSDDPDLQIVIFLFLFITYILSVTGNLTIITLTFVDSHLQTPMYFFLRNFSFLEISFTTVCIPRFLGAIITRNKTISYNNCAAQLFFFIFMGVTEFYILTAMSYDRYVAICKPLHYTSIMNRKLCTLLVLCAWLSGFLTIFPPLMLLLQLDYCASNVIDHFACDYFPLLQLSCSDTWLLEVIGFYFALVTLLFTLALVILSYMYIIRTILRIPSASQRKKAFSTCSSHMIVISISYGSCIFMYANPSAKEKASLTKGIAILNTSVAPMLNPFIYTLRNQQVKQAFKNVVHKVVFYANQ
In short: as §1

OR6C4 (Homo sapiens) = biological target: T5, OR6C4 (Homo sapiens) (UniProt Q8NGE1)
T5 sequence (whole entry): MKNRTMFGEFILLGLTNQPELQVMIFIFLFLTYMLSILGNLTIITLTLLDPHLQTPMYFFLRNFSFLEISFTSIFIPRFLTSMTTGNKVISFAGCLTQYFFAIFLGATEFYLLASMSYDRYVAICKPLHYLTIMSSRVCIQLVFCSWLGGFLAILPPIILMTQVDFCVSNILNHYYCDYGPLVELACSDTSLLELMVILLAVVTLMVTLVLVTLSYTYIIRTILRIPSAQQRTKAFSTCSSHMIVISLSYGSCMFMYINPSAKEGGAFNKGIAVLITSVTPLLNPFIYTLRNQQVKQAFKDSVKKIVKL
In short: as §1

OR6C6 (Homo sapiens) = biological target: T6, OR6C6 (Homo sapiens) (UniProt A6NF89)
T6 sequence (whole entry): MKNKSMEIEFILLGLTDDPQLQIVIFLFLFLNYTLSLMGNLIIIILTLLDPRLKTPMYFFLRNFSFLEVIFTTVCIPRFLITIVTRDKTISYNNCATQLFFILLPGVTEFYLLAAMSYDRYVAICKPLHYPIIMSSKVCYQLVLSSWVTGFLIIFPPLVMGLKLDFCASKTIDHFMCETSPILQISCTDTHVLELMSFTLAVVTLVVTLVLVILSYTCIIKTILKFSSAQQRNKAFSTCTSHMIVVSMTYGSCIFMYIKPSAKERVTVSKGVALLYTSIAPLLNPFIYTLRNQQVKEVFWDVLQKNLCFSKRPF
In short: as §1

OR6B3 T48I R131C = system: T7, OR6B3 T48I R131C
T7 sequence (whole entry): T1 sequence (whole entry) with T48I, R131C
In short: as §1

OR6C1 C130Y H165D V246I = system: T8, OR6C1 C130Y H165D V246I
T8 sequence (whole entry): T2 sequence (whole entry) with C130Y, H165D, V246I
In short: as §1

OR6C4 = system: T9, OR6C4
T9 sequence (whole entry): T5 sequence (whole entry) with I37V
In short: as §1

OR6C6 M6I = system: T10, OR6C6 M6I
T10 sequence (whole entry): T6 sequence (whole entry) with M6I
In short: as §1

Measured: odorant receptor agonist call

CCCCC(S)C(C)CO (configuration not stated)
inactive: OR6B3 (Homo sapiens) | OR6C1 (Homo sapiens) | OR6C2 (Homo sapiens) | OR6C3 (Homo sapiens) | OR6C4 (Homo sapiens) | OR6C6 (Homo sapiens)

CCCCCC(=O)C(C)C(C)=O (configuration not stated)
inactive: OR6B3 (Homo sapiens) | OR6C1 (Homo sapiens) | OR6C2 (Homo sapiens) | OR6C3 (Homo sapiens) | OR6C4 (Homo sapiens) | OR6C6 (Homo sapiens)

CC1=C(O)C(=O)OC1C (configuration not stated)
inactive: all assays above

CC1=C(O)C(=O)C(C)O1 (configuration not stated)
inactive: all assays above

CC1=NC(C)C(C)S1 (configuration not stated)
inactive: all assays above

Cc1cnc(C)c(C)n1
inactive: all assays above

CCC(S)C(C)CO (configuration not stated)
inactive: OR6B3 (Homo sapiens) | OR6C1 (Homo sapiens) | OR6C2 (Homo sapiens) | OR6C3 (Homo sapiens) | OR6C4 (Homo sapiens) | OR6C6 (Homo sapiens)

CC(CO)CS (configuration not stated)
inactive: OR6B3 (Homo sapiens) | OR6C1 (Homo sapiens) | OR6C2 (Homo sapiens) | OR6C3 (Homo sapiens) | OR6C4 (Homo sapiens) | OR6C6 (Homo sapiens)

CCC1OC(=O)C(O)=C1C (configuration not stated)
inactive: all assays above

CC(=O)c1c(C)c([N+](=O)[O-])c(C(C)(C)C)c([N+](=O)[O-])c1C
inactive: OR6B3 (Homo sapiens) | OR6C1 (Homo sapiens) | OR6C2 (Homo sapiens) | OR6C3 (Homo sapiens) | OR6C4 (Homo sapiens) | OR6C6 (Homo sapiens)

CCCCCCC=CCCC=O
inactive: all assays above

CC1CCCCCCCCCCCCC(=O)C1 (configuration not stated)
inactive: OR6B3 (Homo sapiens) | OR6C1 (Homo sapiens) | OR6C2 (Homo sapiens) | OR6C3 (Homo sapiens) | OR6C4 (Homo sapiens) | OR6C6 (Homo sapiens)

CCCC(S)CCOC(C)=O (configuration not stated)
inactive: all assays above

CCCCCC(S)C(C)CO (configuration not stated)
inactive: OR6B3 (Homo sapiens) | OR6C1 (Homo sapiens) | OR6C2 (Homo sapiens) | OR6C3 (Homo sapiens) | OR6C4 (Homo sapiens) | OR6C6 (Homo sapiens)

CCC1OC(C)=C(O)C1=O (configuration not stated)
inactive: all assays above

— the M2OR odorant receptor database
